# Source: PubChem
# An excerpt weighted towards active compounds, which were near 2.3% of everything screened.
# MPTP inh: permeability transition pore inhibition; isolated mouse mitochondria, Ca2+ swelling absorbance, 30 min; inhibition, % at 10 µM; 360,000 tested, 1.4% active; AID 602449;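 active means inhibition of 50% or more, scaled per plate between neutral and stimulator controls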
# MT1-MMP act inh: blocks activation of human MT1-MMP. AID 651647. P50281. GFP/RFP ratio change, % at 20 µM. HT1080 RFP-PRO-GFP cells, GFP/RFP ratio fluorescence, overnight; percent of plate control window, DMSO zero. 360,000 tested, 0.061% active;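 active means GFP/RFP ratio change of at least 30% with cell ATP level not reduced by more than half and red fluorescence within 50% of control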
#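 Assay system: RFP-PRO-GFP reporter HT1080 cells; read-out basis: GFP/RFP fluorescence ratio; benchmarks: DMSO wells and RFP-L50D-GFP cells; doses: 20 µM single dose, 1% DMSO; schedule: overnight cell settling, then overnight compound exposure, 37 °C, 5% CO2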
# SKN-1 inh: C. elegans SKN-1 inhibition | C. elegans VP596 Pgst-4::GFP/RFP ratio, acrylamide-induced, 24 h | inhibition, % at 21.8 µM | 360,000 tested, 0.49% active;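 active means interference check ratio from 0.5 to 1.5 plus GFP to RFP signal ratio inhibition reaching or exceeding a fixed threshold, cut at about 30% in these data, passing the limit was not always enough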
# ATG4B inh: blocks human ATG4B protease cleavage of LC3 substrate | Q9Y4P1 | AID 504462 | inhibition, % at 8.33 µM | 340,000 tested, 0.51% active | ATG4B cleavage of LC3-PLA2, NBD-HPC fluorescence, 1 h; in the data active means inhibition above about 40%
# Target sequence (Q9Y4P1 whole entry, looked up): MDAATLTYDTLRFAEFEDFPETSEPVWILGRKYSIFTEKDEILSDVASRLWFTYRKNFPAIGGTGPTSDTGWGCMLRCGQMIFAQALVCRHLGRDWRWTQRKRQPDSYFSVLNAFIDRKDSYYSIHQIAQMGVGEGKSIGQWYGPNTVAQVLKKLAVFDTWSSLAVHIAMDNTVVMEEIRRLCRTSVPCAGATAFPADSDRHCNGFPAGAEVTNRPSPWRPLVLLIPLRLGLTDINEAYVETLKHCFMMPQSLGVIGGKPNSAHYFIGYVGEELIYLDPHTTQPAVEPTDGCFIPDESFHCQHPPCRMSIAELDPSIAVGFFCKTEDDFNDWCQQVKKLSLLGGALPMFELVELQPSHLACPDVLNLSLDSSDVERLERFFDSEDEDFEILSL
# Rh123 counter: membrane potential counter-screen of mitochondrial pore inhibitors; AID 624504; 5,000 tested, 78% active; shares compounds with MPTP inh; isolated mitochondria, Rhodamine 123 fluorescence; inhibition, % at 10 µM; in the data active means inhibition above about 22%
# MPTP abs DR: dose response confirmation of mitochondrial permeability transition pore inhibitors; shares compounds with MPTP inh; isolated mitochondria swelling, absorbance; IC50, µM; 780 tested, 58% active; in the data active means IC50 below about 20 µM
# MPTP counter DR: counter-screen for mitochondrial permeability transition pore inhibitors, dose response; shares compounds with MPTP inh; isolated mitochondria counterscreen, fluorescence read-out; IC50, µM; 780 tested, 49% active; AID 651564; in the data active means IC50 below about 80 µM
# Hits are given with their value; 0 = inactive; - = no result given.
SMILES,MPTP inh,MT1-MMP act inh,SKN-1 inh,ATG4B inh,Rh123 counter,others
CCn1cc(CNC(=O)c2cc(COc3ccc(F)cc3Cl)on2)cn1,0,0,0,0,-,
CC(C)CC1=NN2C(=N)/C(=C\c3coc4ccccc4c3=O)C(=O)N=C2S1,86,0,0,0,82,
CC(C)Cc1ccc(C(C)C(=O)Nc2ccccc2O)cc1 (stereo unspecified),90,0,0,0,95,
COc1ccc(OC)c(NC(=O)C2CC(=O)N(Cc3ccco3)C2)c1 (stereo unspecified),0,0,0,0,-,
O=C(Nc1ccccc1NC(=O)c1c(F)c(F)c(F)c(F)c1F)c1c(F)c(F)c(F)c(F)c1F,93,0,0,0,95,
Cc1cc(/C=C2\Sc3ccccc3N2C)cc(C)[n+]1CC1CCCO1 (stereo unspecified),75,0,0,0,84,
c1ccc(CCNc2ccnc3cc4ccccc4cc23)cc1,101,0,0,0,106,
Cc1ccc(C)c(NC(=O)CSc2ccc(-c3ccco3)nn2)c1,0,0,0,0,-,
C[n+]1ccccc1/C=C1\Sc2ccccc2N1CCO,0,0,0,0,-,
Nc1cc(S(=O)(=O)Nc2ccccc2Cl)ccc1N1CCOCC1,0,0,0,0,-,
Cc1ccc(C(=O)c2nc(C(=O)NCCO)nc3ccccc23)cc1,0,0,0,0,-,
Cc1cc(C)c2nc(N(CCCN(C)C)C(=O)c3ccc(S(=O)(=O)N4CCCCCC4)cc3)sc2c1,83,0,0,0,0,MPTP abs DR=6.4;MPTP counter DR=0
CC(C)[C@H](NC(=O)c1ccc(Cl)c([N+](=O)[O-])c1)C(=O)NCc1ccc(F)cc1,0,0,0,0,-,
S=C(Nc1ccc(OCc2ccccc2)cc1)Nc1cccc(Cl)c1Cl,85.6,0,0,0,79.0,
Cc1cccc(-c2nn(-c3ccccc3)cc2C(=O)N(C)CC(=O)Nc2ccc(N3CCOCC3)cc2)c1,0,0,0,0,-,
Oc1ccc(N=Nc2ccccc2)o1,0,0,0,0,-,
O=[N+]([O-])c1ccccc1S(=O)(=O)N1CCN(c2ccc(F)cc2)CC1,0,0,0,0,-,
Cn1nc(C(F)(F)F)c(-c2ccc(F)cc2)c1NC(=O)Nc1ccc(F)cc1,74,0,0,0,89,
CCOC(=O)c1c(C(=O)OCC)c(C)n(CCc2ccc(OC)c(OC)c2)c1C,0,0,0,0,-,
CN(C)CCCNC(=O)CCc1nc2ccccc2c(=O)[nH]1,74,0,0,0,0,MPTP abs DR=0;MPTP counter DR=0
Cc1csc2c(N3CCN(C(=S)Nc4ccc(C(F)(F)F)cc4)CC3)ncnc12,97,0,0,0,92,
CCC1SC(=Nc2cccc(C)c2)NC1=O (stereo unspecified),0,0,0,0,-,
CCOc1ccc(NS(=O)(=O)c2cc(NC(=O)c3cccc(C)c3)ccc2Cl)cc1,89,0,0,0,41,
Cc1ccc(C)c(NC(=S)NCCSc2ccc(Cl)cc2)c1,76,0,0,0,90,
O=C(Nc1ccc(N2CCCC2)c(S(=O)(=O)Nc2cccc(C(F)(F)F)c2)c1)c1cccs1,74,0,0,0,50,
SMILES,MPTP inh,MT1-MMP act inh,SKN-1 inh,ATG4B inh,Rh123 counter,others
Clc1ccccc1OCCN1CCC(Cc2ccccc2)CC1,0,0,0,0,-,
CCCCCCn1c(=O)c(Cc2ccccc2)c(O)c2ccccc21,58,0,0,0,59,
COc1cc(/C=C(\C#N)c2nc3ccccc3s2)cc([N+](=O)[O-])c1O,0,0,0,0,-,
CCCCCCCCCC[n+]1cccc2c3ccccc3ccc21,96,0,0,0,97,
COc1cccc(C2C3=C(N=c4s/c(=C\c5cccc(O)c5)c(=O)n42)c2ccccc2CC3)c1OC (stereo unspecified),0,0,0,0,-,
CC(OC(=O)[C@@H]1CCCN1C(=O)c1cccs1)C(=O)Nc1cccc([N+](=O)[O-])c1 (stereo partly specified),0,0,0,0,-,
CCOC(=O)N1CCc2c(sc3ncn(C)c(=O)c23)C1,0,0,0,0,-,
Cc1ccc(N2CCN(S(=O)(=O)N3CCCCC3)CC2)cc1Cl,0,0,0,0,-,
O=[N+]([O-])c1ccc(Nc2ccccc2F)nc1,0,0,0,0,-,
O=S(=O)(NCCS(=O)(=O)N1CCN(c2ccccc2)CC1)c1ccccc1,0,0,0,0,-,
Cc1cc([N+](=O)[O-])ccc1NC(=O)Cc1ccc(F)cc1,0,0,0,0,-,
COC(=O)c1cccc(NC(=O)Nc2ccc(Cl)cc2Cl)c1,84,0,0,0,75,
Cc1ccc(C=Nc2ccc(N(C)C)cc2)o1,0,0,0,0,-,
c1coc(CN(Cc2ccco2)c2ncnc3c2oc2ccccc23)c1,83.4,0,0,0,66.6,
S=C(NCCc1ccc(Cl)cc1)Nc1ccc(Cl)cc1Cl,86,0,0,0,86,
O=C(Nc1ccc(Cl)cc1)OCc1cn(-c2ccc(Cl)cc2)nn1,85,0,0,0,83,
O=C(Nc1nnc(-c2ccc(Cl)cc2)o1)c1nc2ccccc2s1,97,0,0,0,0,MPTP abs DR=2.6;MPTP counter DR=13
CC(=O)c1ccc(OCC(=O)c2cc(C)n(-c3ccc4c(c3)OCO4)c2C)cc1,80,0,0,0,85,
N/C(=N\OC(=O)c1ccc(Br)cc1)c1ccccc1,0,0,0,0,-,
COc1ccc(NS(=O)(=O)c2ccc(N3CCCC3)c(NC(=S)Nc3ccc(SC(F)F)cc3)c2)cc1,64,0,0,0,81,
Cc1cccc2sc(N(CCCN(C)C)C(=O)c3sc4ccccc4c3Cl)nc12,0,0,0,0,-,
O=C(CCNC(=O)C1CCN(S(=O)(=O)c2ccccc2)CC1)NCc1cccc(C(F)(F)F)c1,0,0,0,0,-,
C[C@@H]1C(=O)OC[C@H]1NC(=O)OCc1ccccc1,0,0,0,0,-,
CCOC(=O)c1c(C)[nH]c(C(=O)N/N=C\c2ccccc2Cl)c1C,92,0,0,0,88,
N#CCN1CCN(CC(=O)c2ccc(Br)cc2)CC1,0,0,0,0,-,
SMILES,MPTP inh,MT1-MMP act inh,SKN-1 inh,ATG4B inh,Rh123 counter,others
COc1ccc(C(=O)N(C)Cc2ccc(C)o2)cc1OC1CCN(C(C)C)CC1,0,0,0,0,-,
CCCCCCc1cc2cc(C(=O)Nc3ccccc3OC)c(=O)oc2cc1O,57.0,0,0,0,0,MPTP abs DR=2.57;MPTP counter DR=<2.5
CC1CCN(S(=O)(=O)c2nnc(NC(=O)c3cccc(Cl)c3)s2)CC1,83,0,0,0,79,
COCCNC(=O)C(C)Oc1ccccc1 (stereo unspecified),0,0,0,0,-,
CC(=O)c1sc(NC(=O)C2(F)C(F)(F)C(F)(F)C(F)(F)C(F)(F)C2(F)F)nc1C,95,0,0,0,91,
COC(=O)c1ccc(CN2C(=O)NC(Cc3c[nH]c4ccccc34)C2=O)cc1 (stereo unspecified),82,0,0,0,0,MPTP abs DR=0;MPTP counter DR=25
